What was measured:
[1] = Protein binding in human plasma assessed as unbound fraction at 5 uM by LC-MS/MS analysis based equilibrium dialysis method; assay type: ADME, cell-free
[2] = tested on: Respiratory syncytial virus; assay: Antiviral activity against Respiratory syncytial virus Memphis 37b infected in human HEp2 cells by plaque assay; assay type: functional, organism-based; settings: HEp-2
[3] = Clearance in Sprague-Dawley rat at 50 mg/kg, po measured after 0.25 to 24 hrs by UHPLC-TOF method; assay type: ADME, organism-based; settings: in vivo, time 0.25-24 hrs
[4] = tested on: Respiratory syncytial virus; assay: Antiviral activity against Respiratory syncytial virus infected in human airway epithelial cells assessed as reduction in RSV titer at 10 nM preincubated for 2 hrs followed by viral infection and measured after 7 day post infection by luminescence assay relative to control; assay type: functional, HAE
In short: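 Primary HAE cells were differentiated for 61 days on type IV collagen-coated trans-well inserts (n = 3 cultures). Compound at 10 nM was given basolaterally for 2 h before apical inoculation with 4 × 10⁵ pfu of luciferase-expressing recombinant RSV. Apical virus titer was read by luminescence on days 7 and 8 post-infection and compared with untreated controls. Data are mean SD.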

[5] = Tmax in Beagle dog at 3 mg/kg, […] by UHPLC-TOF method; assay type: ADME, organism-based, Canis lupus familiaris; settings: in vivo, po
[6] = Half life in rat hepatocytes at 3 uM measured up to 60 mins by LC-MS/MS analysis; assay type: ADME, cell-based, Hepatocyte
[7] = Volume of distribution at steady state in Beagle dog at 0.3 mg/kg, iv measured after 0.03 to 24 hrs by UHPLC-TOF method; assay type: ADME, organism-based, Canis lupus familiaris; settings: in vivo, time 0.03-24 hrs, read-out: Vdss
In short: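 Dogs examined by a veterinary surgeon before each session, fed 2 h post-dose, water ad libitum, dosed as amorphous-solid suspension. Serial blood into heparinized tubes, centrifuged at 4 °C for 10 min at 3000g; plasma snap-frozen at −20 °C. IV sampling 2 min–24 h, oral 15 min–24 h. Plasma analysed by UHPLC-quadrupole-TOF MS.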

[8] = tested on: Human orthopneumovirus; assay: Antiviral activity against Respiratory syncytial virus A2 infected in Balb/C mouse assessed as reduction in viral titers in lung homogenates at 10 mg/kg, po treated 2 hrs prior to viral infection followed by compound redosing at 24 hrs and measured after 5 days post infection by plaque assay relative to control; assay type: functional, human respiratory syncytial virus; parameters: scale not given: the % may be the effect or the level left
In short: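 Female Balb/C mice aged 7–8 weeks, 6 per group, received two oral doses 2 h before and 24 h after intranasal inoculation with 5 × 10⁶ pfu of RSV A2. Mice were euthanized on day 5. Lung homogenate titers were determined by plaque assay on Vero cells and expressed as a percentage of the control group.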

[9] = Tmax in Sprague-Dawley rat at 10 mg/kg, po measured after 0.02 to 24 hrs by UHPLC-TOF method; assay type: ADME, organism-based; settings: in vivo, 10 mg/kg, time 0.02-24 hrs
[10] = Apparent permeability across basolateral side to apical side in MDCK-MDR1 cells at 10 uM measured at 60 mins by LC-MS/MS analysis; assay type: ADME, cell-based, Canis lupus familiaris; settings: dog
[11] = Intrinsic clearance in human hepatocytes at 3 uM assessed per million cells measured up to 60 mins by LC-MS/MS analysis; assay type: ADME, cell-based, Hepatocyte; settings: read-out: CLH

NCc1ccc2c(c1)nc(CN1C(=O)C3(CC3)c3ccc(F)cc31)n2CCCC(F)(F)F [SISUNATOVIR]
fraction unbound at 5 µM [1]: 0.67 | EC50 [2]: 1.18 nM | CL/F [3]: 164 mL/min/kg | log(activity) [4]: 2.3 | Tmax [5]: 4 h | half-life at 3 µM [6]: 1.55 h | Vd [7]: 17.6 L/kg | Activity [8]: 92% | Tmax [9]: 2.7 h | Papp B→A at 1 h, 10 µM [10]: 73 ×10⁻⁶ cm/s | hepatocyte CLint at 3 µM [11]: 6.58 µL/min/1e6 cells
